Results on three molecules are retold here after publication PMC11659308 (Communications Chemistry, 2024).

Peptide text beside a SMILES is read from it.

The nature of data set [1]: Asn-Gly isomerisation kinetics followed by time-dependent 1D 1H-NMR. The class given is physicochemical. The conditions noted are these: for k2 (Suc→β-Asp) / k3 (Suc→α-Asp) / t1/2, half-life of the Asn species: 1H-NMR time course, 50 mM Na2HPO4 buffer; for k2 (Suc→β-Asp) / k3 (Suc→α-Asp): COPASI fit; for t1/2, half-life of the Asn species: chemical stability. Summed up:
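Acetylated Asn-Gly-Xxx-Ala amide tetrapeptide (~1 mg) in 50 mM (final) Na2HPO4 with D2O and DSS/NaN3. pH set with 0.1 M HCl/NaOH. Heated samples sonicated 1 min. 1D 1H spectra at 5–120 min and beyond, until reactant fell below ~10%. COSY/TOCSY assignment. Relative integrals fitted to Asn→Suc (irreversible), Suc⇌β-Asp and Suc⇌α-Asp kinetic model.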

The conditions of data set [2]: estimated; cited from earlier work.
The conditions of data set [3]: native versus reduced and unfolded forms; cited from earlier work.

On to `CC(=O)N[C@@H](CC(N)=O)C(=O)NCC(=O)N[C@@H](CCCCN)C(=O)N[C@@H](C)C(N)=O` [-NGKA-] (Ac-NGKA-NH2), for which the “k2 (Suc→β-Asp)” value in data set [1] (pH 7.4, 28 °C) was found to be 0.334 h⁻¹; in data set [1] (pH 7.4, 37 °C) it was 0.643 h⁻¹; in data set [1] (pH 7.4, 46 °C), 2.30 h⁻¹; in data set [1] (pH 7.4, 55 °C) it was 4.00 h⁻¹. For the same molecule, the “k3 (Suc→α-Asp)” value in data set [1] (pH 7.4, 28 °C) is 0.174 h⁻¹; in data set [1] (pH 7.4, 37 °C), 0.255 h⁻¹; in data set [1] (pH 7.4, 46 °C), 1.150 h⁻¹; in data set [1] (pH 7.4, 55 °C), 0.134 h⁻¹. Further, the “t1/2, half-life of the Asn species” value came out at 76.6 h in data set [1] (pH 7.4, 28 °C); 19.1 h in data set [1] (pH 7.4, 37 °C); 9.4 h in data set [1] (pH 7.4, 46 °C); 3.0 h in data set [1] (pH 7.4, 55 °C). Moreover, the “activation Gibbs free energy of the rate-determining initial step (succinimide formation), ∆G‡(1)” value in data set [1] (pH 7.4, Arrhenius, slope of ln k1 vs 1/T (28-55 °C)) turned out to be 87.3 kJ/mol. For the same molecule, the “change in Gibbs free energy of the β-Asp formation step, ∆G‡(2)” value in data set [1] (pH 7.4, Arrhenius, slope of ln k2 vs 1/T (28-55 °C)) was determined as 85.9 kJ/mol.

With `CNC(C)=O` [N-methylacetamide], the “pKa, deprotonation of the amide group” value in data set [2] is 18.

B1: native ribonuclease A: native ribonuclease A, compared with its reduced and unfolded forms (protein, UniProt P61823 27-150, looked up)
Ribonuclease pancreatic: KETAAAKFERQHMDSSTSAASSSNYCNQMMKSRNLTKDRCKPVNTFVHESLADVQAVCSQKNVACKNGQTNCYQSYSTMSITDCRETGSSKYPNCAYKTTQANKHIIVACEGNPYVPVHFDASV
Consider B1, for which the “times less prone to asparagine isomerisation than its reduced and unfolded forms” value in data set [3] is ~ 30 times.
